Laboratory results: ChEMBL document CHEMBL1146764, “Synthesis and evaluation of novel 1,4-naphthoquinone derivatives as antiviral, antifungal and anticancer agents” (2004)
≈ marks a conversion by molar mass, not a printed value.

How the values were obtained:
Aspergillus fumigatus = test: Minimum inhibitory concentration towards Aspergillus fumigatus; format: functional
Candida albicans [1] = test: Minimum inhibitory concentration towards Candida albicans; format: functional
Cryptococcus neoformans [2] = test: Minimum inhibitory concentration towards Cryptococcus neoformans; format: functional
Klebsiella pneumoniae = test: Minimum inhibitory concentration towards Klebsiella pneumoniae; format: functional
Microsporum canis = test: Minimum inhibitory concentration towards Microsporum canis; format: functional
Pseudomonas aeruginosa = test: Minimum inhibitory concentration towards Pseudomonas aeruginosa; format: functional
Staphylococcus aureus = test: Minimum inhibitory concentration towards Staphylococcus aureus; format: functional
Trichophyton benhamiae = test: Minimum inhibitory concentration towards Trichophyton mentagrophytes; format: functional, Trichophyton mentagraphytes
[3] = tested on: Agrobacterium tumefaciens; test: Minimum inhibitory concentration towards Agrobacterium tumefaciens; format: functional
Rattus norvegicus [4] = test: Anticancer activity against lymphoid leukemia P388 in rats at a dose of 10 mg/kg; format: functional
How it was run: (§1)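 Lymphoid leukaemia P 388 in rats, four animals per group, given 10 mg/kg. Survivors counted. Activity expressed as T/C (%) of treated versus control.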

Rattus norvegicus [5] = test: Number of survivors out of 4 rats treated at 10 mg/kg; format: functional; how it was run: as §1
Candida albicans [6] = test: Minimum inhibitory concentration towards C. albicans; value ranges from 7.8-7.9 ug/mL; format: functional, organism-based
Cryptococcus neoformans [7] = test: Minimum inhibitory concentration towards C. neoformans; value ranges from 3.5-3.9 ug/mL; format: functional, organism-based
Influenza A virus = test: In vitro antiviral activity of compound against Influenza-A virus; format: functional
Rattus norvegicus [8] = test: Anticancer activity against Lymphoid Leukemia L-1210 in rats at dose of 12.5 mg/kg; format: functional
Rattus norvegicus [9] = test: Anticancer activity against Lymphoid Leukemia L-1210 in rats at dose of 25.0 mg/kg; Toxic; format: functional, organism-based; set-up: dose 25 mg/kg
Rattus norvegicus [10] = test: Anticancer activity against Lymphoid Leukemia L-1210 in rats at dose of 6.25 mg/kg; format: functional
How it was run: (§2)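 Lymphoid leukaemia L-1210 in rats, six animals per dose group, doses 1.56–25 mg/kg. Survivors counted per group. T/C (%) compares a tumour evaluation parameter in treated versus control animals.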

Rattus norvegicus [11] = test: Number of survivors out of 6 rats treated at 12.5 mg/kg; format: functional
Rattus norvegicus [12] = test: Number of survivors out of 6 rats treated at 25 mg/kg; format: functional; how it was run: as §2
Rattus norvegicus [13] = test: Number of survivors out of 6 rats treated at 6.25 mg/kg; format: functional; how it was run: as §2
Rattus norvegicus [14] = test: Anticancer activity against Lymphoid Leukemia L-1210 in rats at dose of 1.56 mg/kg; format: functional; how it was run: as §2
Rattus norvegicus [15] = test: Anticancer activity against Lymphoid Leukemia L-1210 in rats at dose of 3.12 mg/kg; format: functional; how it was run: as §2
Rattus norvegicus [16] = test: Number of survivors out of 6 rats treated at 1.56 mg/kg; format: functional; how it was run: as §2
Rattus norvegicus [17] = test: Number of survivors out of 6 rats treated at 3.12 mg/kg; format: functional; how it was run: as §2

Compound	MIC (Aspergillus fumigatus)	MIC (Candida albicans [1])	MIC (Cryptococcus neoformans [2])	MIC (Klebsiella pneumoniae)	MIC (Microsporum canis)	MIC (Pseudomonas aeruginosa)	MIC (Staphylococcus aureus)	MIC (Trichophyton benhamiae)	MIC [3]	also measured
O=C(O)c1ccccc1SC1=CC(=O)c2c(Cl)ccc(O)c2C1=O	> 50 µg/mL	> 50 µg/mL	> 50 µg/mL	25 µg/mL (≈ 69.3 µM)	> 50 µg/mL	50 µg/mL (≈ 139 µM)	> 50 µg/mL	25 µg/mL (≈ 69.3 µM)	> 50 µg/mL	–
O=C1C=C(SCCC(=O)N2CCCCC2)C(=O)c2ccccc21	–	–	–	–	–	–	–	–	–	T/C (Rattus norvegicus [4]): 30%; Survivors (Rattus norvegicus [5]): 4
O=C1C=CC(=O)c2c1c(O)c1sc3ccccc3c(=O)c1c2O	> 50 µg/mL	> 50 µg/mL	> 50 µg/mL	–	> 50 µg/mL	–	–	25 µg/mL (≈ 77.1 µM)	–	–
NYSTATIN	–	–	–	–	–	–	–	–	–	MIC (Candida albicans [6]): 7.9 µg/mL; MIC (Cryptococcus neoformans [7]): 3.9 µg/mL
Clc1ccc(COC(Cn2ccnc2)c2ccc(Cl)cc2Cl)c(Cl)c1 (stereo not drawn) [MICONAZOLE]	12.5 µg/mL (≈ 30 µM)	25 µg/mL (≈ 60.1 µM)	12.5 µg/mL (≈ 30 µM)	–	< 0.78 µg/mL	–	–	< 0.78 µg/mL	–	–
C[C@@H]1[C@H](O)[C@@H](C)/C=C/C=C/C=C/C=C/C=C/C=C/C=C/[C@H](O[C@@H]2O[C@H](C)[C@@H](O)[C@H](N)[C@@H]2O)C[C@@H]2O[C@](O)(C[C@@H](O)C[C@@H](O)[C@H](O)CC[C@@H](O)C[C@@H](O)CC(=O)O[C@H]1C)C[C@H](O)[C@H]2C(=O)O [AMPHOTERICIN B]	–	0.39 µg/mL (≈ 0.422 µM)	0.78 µg/mL (≈ 0.844 µM)	–	1.56 µg/mL (≈ 1.69 µM)	–	–	1.56 µg/mL (≈ 1.69 µM)	–	–
O=C1C(Sc2cccc3ccccc23)=C(Sc2cccc3ccccc23)C(=O)c2c(Cl)ccc(O)c21	> 50 µg/mL	50 µg/mL (≈ 95.2 µM)	> 50 µg/mL	–	> 50 µg/mL	–	–	50 µg/mL (≈ 95.2 µM)	–	–
O=C1C(Sc2ccccc2)=C(Sc2ccccc2)C(=O)c2c(Cl)ccc(O)c21	50 µg/mL (≈ 118 µM)	> 50 µg/mL	> 50 µg/mL	–	50 µg/mL (≈ 118 µM)	–	–	> 50 µg/mL	–	–
O=C1C(=O)c2ccccc2C(O)=C1Sc1ccccc1	> 50 µg/mL	25 µg/mL (≈ 88.6 µM)	> 50 µg/mL	–	25 µg/mL (≈ 88.6 µM)	–	–	6.25 µg/mL (≈ 22.1 µM)	–	Inhibition (Influenza A virus): 50%
O=C(O)CCSC1=CC(=O)c2ccccc2C1=O	–	–	–	50 µg/mL (≈ 191 µM)	–	12.5 µg/mL (≈ 47.7 µM)	12.5 µg/mL (≈ 47.7 µM)	–	25 µg/mL (≈ 95.3 µM)	T/C (Rattus norvegicus [8]): 110%; T/C (Rattus norvegicus [9]): Toxic; T/C (Rattus norvegicus [10]): 115%; Survivors (Rattus norvegicus [11]): 6; Survivors (Rattus norvegicus [12]): 1; Survivors (Rattus norvegicus [13]): 6
NC(=O)CCSC1=CC(=O)c2ccccc2C1=O	–	–	–	–	–	–	–	–	–	T/C (Rattus norvegicus [4]): 49%; Survivors (Rattus norvegicus [5]): 4
O=C1C=C(Sc2ccccc2)C(=O)c2ccccc21	25 µg/mL (≈ 93.9 µM)	12.5 µg/mL (≈ 46.9 µM)	1.56 µg/mL (≈ 5.86 µM)	> 50 µg/mL	< 0.98 µg/mL	> 50 µg/mL	25 µg/mL (≈ 93.9 µM)	< 0.78 µg/mL	> 50 µg/mL	–
GENTAMICIN	–	–	–	0.39 µg/mL	–	0.78 µg/mL	0.78 µg/mL	–	–	–
O=C(O)CCCSC1=CC(=O)c2c(O)ccc(O)c2C1=O	> 50 µg/mL	3.12 µg/mL (≈ 10.1 µM)	1.56 µg/mL (≈ 5.06 µM)	50 µg/mL (≈ 162 µM)	3.12 µg/mL (≈ 10.1 µM)	> 50 µg/mL	> 50 µg/mL	3.12 µg/mL (≈ 10.1 µM)	12.5 µg/mL (≈ 40.5 µM)	–
O=C(O)CCCSC1=CC(=O)c2c(Cl)ccc(O)c2C1=O	> 50 µg/mL	> 50 µg/mL	> 50 µg/mL	–	> 50 µg/mL	–	–	25 µg/mL (≈ 76.5 µM)	–	–
O=C(O)CCSC1=CC(=O)c2c(O)ccc(O)c2C1=O	–	–	–	–	–	–	–	–	–	Inhibition (Influenza A virus): 52%
O=C1C(Sc2cccc3ccccc23)=C(Sc2cccc3ccccc23)C(=O)c2ccccc21	–	–	–	> 50 µg/mL	–	> 50 µg/mL	50 µg/mL (≈ 105 µM)	–	> 50 µg/mL	–
O=C1C=CC(=O)C(Sc2ccccc2C(=O)O)=C1	> 50 µg/mL	> 50 µg/mL	50 µg/mL (≈ 192 µM)	25 µg/mL (≈ 96.1 µM)	> 50 µg/mL	25 µg/mL (≈ 96.1 µM)	> 50 µg/mL	> 50 µg/mL	> 50 µg/mL	–
O=C(O)CCCSC1=CC(=O)c2ccccc2C1=O	> 50 µg/mL	> 50 µg/mL	> 50 µg/mL	50 µg/mL (≈ 181 µM)	> 50 µg/mL	–	12.5 µg/mL (≈ 45.2 µM)	25 µg/mL (≈ 90.5 µM)	–	T/C (Rattus norvegicus [14]): 89%; T/C (Rattus norvegicus [15]): 96%; T/C (Rattus norvegicus [10]): 100%; Survivors (Rattus norvegicus [16]): 6; Survivors (Rattus norvegicus [17]): 6; Survivors (Rattus norvegicus [13]): 6
